ADAM10 inh – inhibits human ADAM10. O14672. 370,000 tested, 0.62% active. inhibition, % at 7 µM. recombinant ADAM10, EDANS/DABCYL FRET peptide cleavage, 3 h;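 active = inhibition above a per-campaign cutoff equal to the mean of compounds falling between control-based bounds plus 3 SD, cut at about 20% in these data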;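 also: 0% = DMSO wells while the 100% control is not disclosed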
Target sequence (O14672 214-748 limits assumed): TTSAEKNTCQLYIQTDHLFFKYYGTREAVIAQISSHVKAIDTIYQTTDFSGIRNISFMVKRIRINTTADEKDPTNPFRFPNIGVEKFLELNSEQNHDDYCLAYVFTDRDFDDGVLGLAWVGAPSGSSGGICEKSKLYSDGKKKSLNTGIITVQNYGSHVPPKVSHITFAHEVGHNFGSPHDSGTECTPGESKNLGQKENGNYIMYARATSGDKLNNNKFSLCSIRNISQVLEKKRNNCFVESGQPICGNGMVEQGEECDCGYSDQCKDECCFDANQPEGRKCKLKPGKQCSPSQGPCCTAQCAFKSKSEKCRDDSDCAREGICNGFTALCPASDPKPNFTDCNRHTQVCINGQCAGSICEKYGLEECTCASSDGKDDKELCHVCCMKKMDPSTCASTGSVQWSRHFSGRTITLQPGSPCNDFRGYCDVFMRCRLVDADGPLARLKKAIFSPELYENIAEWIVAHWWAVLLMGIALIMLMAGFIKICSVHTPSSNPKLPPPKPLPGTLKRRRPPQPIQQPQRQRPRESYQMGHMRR
ADAM17 inh – inhibits human ADAM17; P78536; recombinant ADAM17, EDANS/DABCYL FRET peptide cleavage; inhibition, % at 6.95 µM; 370,000 tested, 0.83% active; AID 720648;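 active = inhibition above the mean of compounds lying between control limits plus 3 SD, set per campaign, cut at about 8.5% in these data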;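 also: 0% = DMSO-only wells as the low control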
PLCg1 inh – inhibitors of human phospholipase C gamma1. purified PLC-gamma1, fluorogenic substrate, fluorescence. AID 720700. P19174. inhibition, % at 12.2 µM. 370,000 tested, 0.84% active; in the data active = inhibition above about 9.5%
PLC-beta3 inh – inhibitors of human phospholipase C beta3. Q01970. Purified PLC-beta3, fluorogenic substrate, fluorescence. inhibition, % at 12.2 µM. AID 720704. 370,000 tested, 0.18% active; in the data active = inhibition above about 11%;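 also: 0% = median of compound wells on plate and 100% = full blocker control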
Tb MetRS inh – Trypanosoma brucei MetRS inhibition | 360,000 tested, 0.4% active | AID 624268 | purified T. brucei MetRS, ATP depletion, Kinase-Glo luminescence | inhibition, % at 11.9 µM;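 active = inhibition above a per-plate cutoff of the control wells' mean inhibition plus 3 SD, cut at about 5.5% in these data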;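 also: 0% = DMSO wells median and 100% = median of wells with control inhibitor compound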
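assay system = parasite MetRS enzyme | timing = 15 min preincubation, 2 h reaction, all 25 °C | evaluation = percent inhibition relative to median high and low control wells | medium = HEPES buffer containing pyrophosphatase, BSA, spermine, DTT | compound = single dose, 11.9 µM final nominal, 0.9% final DMSO | detection = Kinase-Glo luminescence, ATP depletion format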
TbMetRS confirm – confirmation of Trypanosoma brucei MetRS inhibitors. shares compounds with Tb MetRS inh. 1,400 tested, 93% active. T. brucei MetRS enzyme, luminescence (ATP depletion). inhibition, % at 11.9 µM; in the data active = inhibition above about 7%
Jurkat tox – kills Jurkat cells in T. brucei MetRS counterscreen | AID 624413 | shares compounds with Tb MetRS inh | Jurkat cells viability, ATP luminescence | inhibition, % at 8.3 µM | 1,400 tested, 12% active; in the data active = inhibition above about 15%;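 also: 0% = vehicle and 100% = reference inhibitor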
Tb MetRS inh FP – orthogonal test for Trypanosoma brucei MetRS inhibitors. AID 651607. purified T. brucei MetRS, fluorescence polarization. inhibition, % at 11.9 µM. 1,400 tested, 44% active. shares compounds with Tb MetRS inh; in the data active = inhibition above about 17%;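 also: 0% = vehicle wells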
* hit, by the source's call; . = not tested or not shown. A selection: hits, their analogues and other compounds. The true share with any hit is near 2.3%.

SMILES | ADAM10 inh | ADAM17 inh | PLCg1 inh | PLC-beta3 inh | Tb MetRS inh | TbMetRS confirm | Jurkat tox | Tb MetRS inh FP
Cc1cc(C)c(C)c(S(=O)(=O)Nc2cccc(-n3cnnn3)c2)c1C | 3.2 | 0.4 | 0.1 | -4.2 | 7.3* | 16.9* | 8.9 | 6.3
Cc1ccccc1C(=O)NC(=S)Nc1ccc(Cc2ccncc2)cc1 | 5.6 | 3.1 | -0.3 | 4.9 | 0.1 | . | . | .
O=C(O)CC(C(=O)Nc1ccc(Cl)cc1)N1CCCCCC1 (configuration not stated) | 10.0 | -0.9 | -1.6 | -4.4 | -0.1 | . | . | .
CC1(C)Cc2c(cnn2-c2ccccc2)C(NC(=O)CCCn2cncn2)C1 (configuration not stated) | -9.5 | -1.3 | 0.6 | -9.6 | -0.5 | . | . | .
O=C(c1ccc2c(c1)OCCO2)N1CCN(c2ccc(C(F)(F)F)cn2)CC1 | -11.1 | -5.5 | -1.8 | -7.4 | -0.3 | . | . | .
OCC1(CCOc2ccccc2)CCN(Cc2nc3ccc(F)cc3[nH]2)CC1 | -5.6 | -1.6 | -4.1 | -7.2 | 7.5* | 21.1* | 1.9 | 0.1
O=S(=O)(NCc1ccc(Cl)cc1Cl)c1ccc(N2CCOCC2)nc1 | -12.1 | -3.5 | -5.3 | -11.5 | 6.9* | 13.6* | -2.9 | 3.1
O=C(CC1CCCC1)Nc1cc(S(=O)(=O)N2CCOCC2)ccc1O | -10.1 | -0.5 | -1.0 | -0.3 | -0.3 | . | . | .
COc1ccc(CCC(=O)Nc2c(-c3ccc(N(C)C)cc3)[nH][nH]c2=O)cc1 | -67.4 | -12.4 | -157.1 | -249.1 | 14.0* | 3.0 | 2.4 | -1.0
Fc1ccc2[nH]c3c(NCc4ccccc4)ncnc3c2c1 | -180.4 | -77.3 | -21.2 | -36.5 | 83.8* | 92.1* | 29.9* | 81.7*
CN(C(=O)CSc1nc2ccc(Cl)cc2[nH]1)C1CCS(=O)(=O)C1 (configuration not stated) | -21.4 | 4.0 | -0.7 | -0.6 | 10.5* | 36.2* | 3.8 | 24.1*
Cc1ccc(C(=O)NC2CCN(S(=O)(=O)c3ccccc3F)CC2)cc1 | 0.6 | -2.4 | -0.9 | -2.0 | -0.8 | . | . | .
CCOC(=O)Nc1ccc2c(c1)N(C(=O)CCN(C)C)c1ccccc1CC2 | -3.6 | 1.9 | 3.5 | -2.0 | -1.4 | . | . | .
Cc1cc(Br)ccc1NC(=O)CN(C)C(=O)c1ccc(-n2cncn2)c([N+](=O)[O-])c1 | -5.5 | 2.4 | -0.2 | -6.4 | 2.9 | . | . | .
Cc1ccc2[nH]cc(S(=O)(=O)c3ccc(F)cc3)c(=O)c2c1 | -7.5 | -8.6 | 0.3 | -13.9 | 28.6* | 41.1* | -0.2 | 15.7
CCCN(C(=O)CCNC(=O)Cn1cnc2ccccc2c1=O)c1cccc(Cl)c1 | . | . | . | . | -1.0 | . | . | .
Cc1ccc2nc(SC(C)C(=O)Nc3cccc([N+](=O)[O-])c3)[nH]c2c1 (configuration not stated) | -0.2 | 2.0 | 0.1 | 0.7 | 37.7* | 63.6* | 3.4 | 36.9*
O=C(NCCCN1CCOCC1)c1ccc2c(c1)N(Cc1c(F)cccc1Cl)C(=O)CS2 | -5.6 | 2.9 | 2.2 | -0.6 | -0.9 | . | . | .
COc1ccc(-c2nc(CS(=O)(=O)CC(=O)Nc3ccc(Cl)cc3)c(C)o2)cc1 | 0.6 | 2.2 | -1.6 | 1.8 | 12.2* | 34.2* | 45.9* | 26.0*
O=C(O)c1nn(CCOc2cccc(Cl)c2)c(=O)c2ccccc12 | 7.5 | 2.3 | -0.6 | -7.1 | -0.2 | . | . | .
Cc1ccc(NC(=O)Cn2c(CCC(=O)O)ccc2-c2ccc(Cl)cc2)cc1 | -23.3 | -17.0 | -9.0 | -24.0 | 10.0* | 34.2* | -5.5 | 16.9*
CCN1CCCC1CNc1ncnc2c1[nH]c1ccc(Cl)cc12 (configuration not stated) | -50.1 | -18.7 | -13.2 | -19.4 | 37.9* | 59.2* | 1.8 | 36.0*
OCCCNc1ncnc2c1[nH]c1ccccc12 | -88.3 | -30.6 | -5.8 | -10.9 | 22.1* | 38.8* | 2.5 | 22.7*
Cc1ccc(-c2nc3ccccn3c2C=O)cc1 | -9.5 | -3.9 | 4.0 | 6.8 | -0.1 | . | . | .
Cc1ccc(NC(=O)CN(C)C(=O)c2cc(S(=O)(=O)N(C)C)ccc2N2CCCC2)cc1 | -4.6 | -3.2 | -1.7 | -12.1 | 48.7* | 78.1* | 4.9 | 52.5*
Cc1noc(NS(=O)(=O)c2ccc(NC(=O)CCCOc3ccc(Cl)cc3Cl)cc2)c1C | 5.0 | 0.6 | 1.6 | -2.2 | 7.6* | 13.6* | 3.4 | 13.3

Screening data deposited in PubChem BioAssay by The Scripps Research Institute Molecular Screening Center.
